Experiments:
H4IIE cells [1] = assay type: cell-based; details: 24 hr
Caspase 3 = test: CeeTox apoptosis; assay type: cell-based, rat; details: H4IIE cells; for Caspase 3 Activity (Index/Dose): dose: dose at which the index was seen; for Caspase 3 Activity (Index/Dose): index: index of RFU
P-glycoprotein (PgP) = test: P-glycoprotein; assay type: cell-based, rat; details: H4IIE cells, MTT, 24 hr, single exposure concentration (20 or 50 μM), without CSA
S. typhimurium TA989 = test: Ames test for mutagenicity, frame-shift strain; assay type: cell-based; details: first TA98 column; for TA98+S9: with S9, up to 10 μM; for TA98−S9: without S9, up to 10 μM
CYP1A2 = target: T1, CYP1A2 (Homo sapiens, UniProt P05177); test: Cloe Screen Cytochrome P450 Inhibition assay; assay type: in vitro ADME
T1 sequence (P05177 1-516): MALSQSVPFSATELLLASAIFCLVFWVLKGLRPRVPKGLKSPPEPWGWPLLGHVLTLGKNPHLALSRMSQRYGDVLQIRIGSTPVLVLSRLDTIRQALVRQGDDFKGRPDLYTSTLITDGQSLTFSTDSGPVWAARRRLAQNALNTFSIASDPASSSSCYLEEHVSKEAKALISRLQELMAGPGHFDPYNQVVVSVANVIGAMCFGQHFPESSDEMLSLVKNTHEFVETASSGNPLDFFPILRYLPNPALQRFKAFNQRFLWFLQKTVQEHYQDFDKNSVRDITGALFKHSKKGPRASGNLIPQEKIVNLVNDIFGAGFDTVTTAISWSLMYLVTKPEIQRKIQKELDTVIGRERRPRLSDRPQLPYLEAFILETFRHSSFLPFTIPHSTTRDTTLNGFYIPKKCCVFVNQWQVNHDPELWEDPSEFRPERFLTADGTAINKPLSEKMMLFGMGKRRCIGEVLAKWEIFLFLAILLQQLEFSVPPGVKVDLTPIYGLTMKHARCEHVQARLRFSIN

CYP2C9 = CYP2C9 (Homo sapiens, UniProt P11712); test: Cloe Screen Cytochrome P450 Inhibition assay; assay type: in vitro ADME
Sequence of CYP2C9 (P11712 whole entry): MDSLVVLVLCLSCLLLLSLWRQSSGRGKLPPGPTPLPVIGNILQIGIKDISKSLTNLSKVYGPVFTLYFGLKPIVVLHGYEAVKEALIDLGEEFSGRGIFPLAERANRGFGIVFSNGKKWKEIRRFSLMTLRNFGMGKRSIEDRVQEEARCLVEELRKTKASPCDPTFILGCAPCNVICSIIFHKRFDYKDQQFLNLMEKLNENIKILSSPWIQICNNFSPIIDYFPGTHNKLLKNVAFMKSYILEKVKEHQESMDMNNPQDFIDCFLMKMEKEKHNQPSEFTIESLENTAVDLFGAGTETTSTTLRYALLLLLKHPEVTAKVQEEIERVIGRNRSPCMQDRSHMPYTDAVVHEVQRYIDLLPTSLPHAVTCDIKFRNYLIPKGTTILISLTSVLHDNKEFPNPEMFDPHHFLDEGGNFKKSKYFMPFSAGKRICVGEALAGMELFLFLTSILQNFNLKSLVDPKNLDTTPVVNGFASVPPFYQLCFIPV

CYP3A4 = CYP3A4 (Homo sapiens, UniProt P08684); test: Cloe Screen Cytochrome P450 Inhibition assay; assay type: in vitro ADME
Sequence of CYP3A4 (P08684 2-503): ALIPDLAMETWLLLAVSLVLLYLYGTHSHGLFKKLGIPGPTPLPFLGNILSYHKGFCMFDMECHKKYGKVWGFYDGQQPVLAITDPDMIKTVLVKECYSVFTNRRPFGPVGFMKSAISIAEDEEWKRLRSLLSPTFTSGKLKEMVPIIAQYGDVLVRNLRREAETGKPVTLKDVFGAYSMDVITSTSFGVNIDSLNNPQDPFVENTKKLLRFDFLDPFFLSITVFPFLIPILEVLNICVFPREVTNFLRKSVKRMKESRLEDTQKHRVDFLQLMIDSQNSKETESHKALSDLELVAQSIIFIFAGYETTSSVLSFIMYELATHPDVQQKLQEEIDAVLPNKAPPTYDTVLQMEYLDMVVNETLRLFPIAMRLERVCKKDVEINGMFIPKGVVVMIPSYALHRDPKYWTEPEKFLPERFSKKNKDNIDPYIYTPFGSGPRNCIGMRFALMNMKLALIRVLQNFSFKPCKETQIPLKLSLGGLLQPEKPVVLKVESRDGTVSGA

CYP2D6 = CYP2D6 (Homo sapiens, UniProt P10635); test: Cloe Screen Cytochrome P450 Inhibition assay; assay type: in vitro ADME
Sequence of CYP2D6 (P10635 whole entry): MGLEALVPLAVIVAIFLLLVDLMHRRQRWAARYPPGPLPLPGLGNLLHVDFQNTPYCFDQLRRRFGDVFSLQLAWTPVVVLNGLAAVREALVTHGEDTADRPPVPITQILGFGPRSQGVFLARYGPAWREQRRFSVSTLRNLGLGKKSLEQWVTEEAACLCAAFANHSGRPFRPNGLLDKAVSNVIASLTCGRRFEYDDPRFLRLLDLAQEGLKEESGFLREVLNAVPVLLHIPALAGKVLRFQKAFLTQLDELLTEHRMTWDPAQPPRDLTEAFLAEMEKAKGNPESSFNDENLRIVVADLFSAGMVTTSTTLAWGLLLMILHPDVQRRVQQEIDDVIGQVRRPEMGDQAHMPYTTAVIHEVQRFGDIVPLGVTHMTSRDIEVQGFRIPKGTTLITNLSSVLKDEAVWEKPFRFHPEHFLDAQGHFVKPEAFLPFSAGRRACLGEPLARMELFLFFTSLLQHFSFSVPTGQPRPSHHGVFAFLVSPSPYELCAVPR
How it was run: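 Run blinded. […] Metabolite formation was monitored by LC-MS/MS. IC50 was calculated from the decrease in metabolite formation relative to vehicle control. Quinidine served as positive control inhibitor.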

CYP2C19 = CYP2C19 (Homo sapiens, UniProt P33261); test: Cloe Screen Cytochrome P450 Inhibition assay; assay type: in vitro ADME
Sequence of CYP2C19 (P33261 whole entry): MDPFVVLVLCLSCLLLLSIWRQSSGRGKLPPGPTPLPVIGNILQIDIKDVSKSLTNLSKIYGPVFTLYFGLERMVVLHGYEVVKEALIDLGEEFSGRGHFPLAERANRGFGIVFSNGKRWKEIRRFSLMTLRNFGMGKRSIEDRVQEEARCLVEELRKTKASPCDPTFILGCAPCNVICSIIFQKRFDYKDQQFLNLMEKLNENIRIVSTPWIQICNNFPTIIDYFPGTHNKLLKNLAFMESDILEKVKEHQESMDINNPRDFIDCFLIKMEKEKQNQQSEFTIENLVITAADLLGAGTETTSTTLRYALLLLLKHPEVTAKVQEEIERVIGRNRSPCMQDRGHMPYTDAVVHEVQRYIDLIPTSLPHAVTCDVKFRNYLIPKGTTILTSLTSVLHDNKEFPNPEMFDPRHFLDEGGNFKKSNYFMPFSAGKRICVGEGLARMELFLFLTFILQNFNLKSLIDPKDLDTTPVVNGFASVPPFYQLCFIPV

H4IIE cells [2] = test: CeeTox cellular ATP content; details: 24 hr
H4IIE cells [3] = test: CeeTox cell mass; details: 24 hr
H4IIE cells [4] = test: CeeTox membrane toxicity; details: 24 hr, α-GST leakage
[5] = test system: Intracellular glutathione (GSH); test: CeeTox intracellular glutathione; details: H4IIE cells
8-Isoprostane (8-ISO) = test: CeeTox lipid peroxidation measured as 8-isoprostane; details: H4IIE cells, 8-ISO score
P-glycoprotein (MDR1) = test: BBB penetration; assay type: in vitro ADME, canine; details: dog, MDCK-MDR1
How it was run: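 MDCK cells transfected with human MDR1 (P-gp) were grown to a confluent monolayer over 4 days. Test compound was added apically, and A→B transport was followed over 60 min; B→A transport was also measured. Compound on each side was quantified by GC/MS. Papp was calculated for both directions, and efflux ratio = Papp B→A/Papp A→B. High BBB potential: Papp A→B ≥3.0×10⁻⁶ cm/s and efflux <3.0.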

H4IIE cells [6] = test: CeeTox analysis composite; assay type: cell-based, rat; details: for TC50 for all general toxicity measures (range over endpoints): H4IIE cells, 24 hr, range across CeeTox endpoints

SMILES | MTT TC50 (H4IIE cells [1]) | Caspase 3 Activity (Index/Dose): dose (Caspase 3) | Caspase 3 Activity (Index/Dose): index (Caspase 3) | % Control(Compound) (P-glycoprotein (PgP)) | TA98+S9 (S. typhimurium TA989) | TA98−S9 (S. typhimurium TA989) | IC50 (CYP1A2) | IC50 (CYP2C9) | IC50 (CYP3A4) | IC50 (CYP2D6) | IC50 (CYP2C19) | ATP TC50 (H4IIE cells [2]) | Cell Mass TC50 (H4IIE cells [3]) | MemTox TC50 (H4IIE cells [4]) | Total GSH TC50 [5] | Membrane Lipid Peroxidation (8-Isoprostane (8-ISO)) | Papp A→B at 60 min (P-glycoprotein (MDR1)) | efflux ratio at 60 min (P-glycoprotein (MDR1)) | TC50 for all general toxicity measures (range over endpoints) (H4IIE cells [6]) | also measured
Cc1cc(O)c(C(=O)/C=C/c2ccc(O)c(O)c2)cc1C [CSMC-10, 4',5'-dimethyl-2',3,4-trihydroxychalcone] | 83 µM | 100 | 1 (0–200 = 1) | 73.4 % Control | Negative (Not mutagenic < 10 μM (NEGATIVE)) | Negative (Not mutagenic < 10 μM (NEGATIVE)) | 6.99 µM | > 10 µM | > 10 µM | > 10 µM | > 10 µM | 75 µM | 86 µM | >300 µM | 144 µM | 2 (2 = Concentration related increase with maximum values ≥ 15 pg/mL) |  |  |  | CYP1A2 inhibition classification (CYP1A2; classified from IC50): moderate inhibition
Cc1ccc2oc(-c3ccc(O)c(O)c3)c(O)c(=O)c2c1 [CSMC-11, 6-methyl-3,3',4'-trihydroxy flavone] | >300 µM | 300 | 1 (0–200 = 1) | 80.3 % Control | Negative (Not mutagenic < 10 μM (NEGATIVE)) | Negative (Not mutagenic < 10 μM (NEGATIVE)) | > 25 µM | > 10 µM | > 10 µM | > 10 µM | > 10 µM | 52 µM | >300 µM | >300 µM | >300 µM | 0 | 6.67 ×10⁻⁶ cm/s | 0.12 |  | 
CC[C@@]1(O)C(=O)OCc2c1cc1n(c2=O)Cc2cc3ccccc3nc2-1 [CAMPTOTHECIN, camptothecin, reference compound] | 3.2 µM | 100 | 3 (400–600 = 3) |  |  |  |  |  |  |  |  | 5.0 µM | 3.0 µM | >300 µM | 5.0 µM | 1 (1 = Modest increase with maximum values ≤ 15 pg/mL) |  |  | 3.0 to 5.0 µM | Ctox ranking group: probability of in vivo toxic effects (H4IIE cells [6]; per standard CeeTox criteria): high probability (1–20 high probability); MemTox TC50 (μM) (H4IIE cells [4]; listed as camptothecin): not affected
O=c1cc(-c2cc(O)c(O)c(O)c2)oc2ccccc12 [CSMC-19, 3',4',5'-trihydroxyflavone] | >300 µM | 300 | 1 (0–200 = 1) | 88.4 % Control | Negative (Not mutagenic < 10 μM (NEGATIVE)) | Negative (Not mutagenic < 10 μM (NEGATIVE)) | > 25 µM | > 10 µM | > 10 µM | > 10 µM | > 10 µM | 256 µM | >300 µM | >300 µM | >300 µM | 2 (2 = Concentration related increase with maximum values ≥ 15 pg/mL) | 105 ×10⁻⁶ cm/s | 0.01 |  | 
C=C(C)[C@H]1Cc2c(ccc3c2O[C@@H]2COc4cc(OC)c(OC)cc4[C@@H]2C3=O)O1 [ROTENONE, rotenone, reference compound] | 0.19 µM |  |  |  |  |  |  |  |  |  |  | 0.05 µM | 0.09 µM | 3.88 µM | 0.03 µM | 2 (2 = Concentration related increase with maximum values ≥ 15 pg/mL) |  |  | 0.05 to 3.88 µM | 

— paper PMC3653324 (Translational stroke research, 2012)
